Measured values: article PMC9643156 (Acta Pharmaceutica Sinica. B, 2022)

What was measured:
[1] = test system: LNCaP, 22RV1 and LNCaP-ENZR cells; experiment: Viability screen of 197 compounds in PCa cells; assay type: cell-based; settings: 20 μmol/L, 72 h, 22RV1, LNCaP-ENZR cells
[2] = test system: 22RV1 orthotopic xenografts; experiment: 22RV1 orthotopic xenografts; assay type: in vivo, BALB/c-nude mice; settings: LLU-206 25 mg/kg i.v.; ENZ 10 mg/kg p.o.
Procedure, shortened: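 Mice aged 6–8 weeks carried 22RV1 tumours implanted orthotopically in the prostate. Tumour growth was followed by bioluminescence imaging and analysed as average fluorescence values, n = 6 per group. Relative tumour weight was recorded at the end. Paraffin-embedded tumours were H&E-stained and stained for Ki-67 by IHC; Ki-67 and necrotic area were quantified by image analysis. Data are mean ± SEM, one-way ANOVA with Tukey.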

LNCaP-ENZR xenografts = experiment: LNCaP-ENZR subcutaneous xenografts; assay type: in vivo, NOD-SCID mice; settings: LLU-206 10, 25 mg/kg via tail vein; ENZ 10 mg/kg by gavage

Structure (SMILES)	anti-PCa activity / inhibition of proliferation in the viability screen [1]	growth of 22RV1 orthotopic xenografts [2]	antitumor activity in LNCaP-ENZR xenografts (tumor volume, tumor weight, serum PSA) (LNCaP-ENZR xenografts)
CNC(=O)c1ccc(N2C(=S)N(c3cnc(C#N)c(C(F)(F)F)c3)C(=O)C23CCC3)cc1F [ARN-509, apalutamide]	no significant inhibition	–	–
CC(O)c1cc(C(=O)N[C@@H](C)Cn2ccc(-c3ccc(C#N)c(Cl)c3)n2)[nH]n1 (stereo partly shown) [ODM-201, darolutamide]	no significant inhibition	–	–
CNC(=O)c1ccc(N2C(=S)N(c3ccc(C#N)c(C(F)(F)F)c3)C(=O)C2(C)C)cc1F [ENZ, Enzalutamide]	–	exhibited resistance	completely resistant
